Bioassay records: PubChem BioAssay, several laboratories
DDE Tn6 FP inh – disrupts Tn6 cyclic peptide binding to fibrin D-Dimer-E complex. P02675. Fibrin DD(E) TRITC-Tn6 fluorescence polarization displacement. inhibition, % at 8.3 µM. hit rate 0.21% among 370,000;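 active means inhibition above a per-campaign cutoff: mean of compounds within control limits plus 3 SD, cut at about 15% in these data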
Target sequence (P02675 whole entry, looked up): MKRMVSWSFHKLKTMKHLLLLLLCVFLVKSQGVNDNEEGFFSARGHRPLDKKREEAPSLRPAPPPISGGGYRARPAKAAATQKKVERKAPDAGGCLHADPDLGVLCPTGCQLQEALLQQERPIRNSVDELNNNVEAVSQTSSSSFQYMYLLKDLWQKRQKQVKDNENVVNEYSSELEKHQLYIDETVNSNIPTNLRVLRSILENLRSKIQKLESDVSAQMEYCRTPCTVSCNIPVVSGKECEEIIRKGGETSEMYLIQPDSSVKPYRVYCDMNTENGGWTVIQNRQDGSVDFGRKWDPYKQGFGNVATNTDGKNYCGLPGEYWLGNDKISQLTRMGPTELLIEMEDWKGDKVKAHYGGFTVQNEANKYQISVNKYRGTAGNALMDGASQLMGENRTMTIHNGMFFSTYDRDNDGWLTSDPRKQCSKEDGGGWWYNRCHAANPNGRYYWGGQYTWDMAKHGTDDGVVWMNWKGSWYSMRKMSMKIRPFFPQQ
CAL PDZ FP-1 – blocks peptide binding to the human CAL PDZ domain | Q9HD26 | hit rate 0.92% among 300,000 | inhibition, % at 24.9 µM | AID 602252 | purified CAL PDZ, TMR-peptide fluorescence polarization, 1 h;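 active means mean inhibition of at least 30% with at least half of replicates also reaching 30%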
CAL PDZ FP-2 – blocks peptide binding to human CAL PDZ domain | AID 504414 | inhibition, % at 20 µM | hit rate 0.02% among 330,000 | purified CAL PDZ, TMR-peptide fluorescence polarization, 1 h | Q9HD26;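 active means highest replicate inhibition of at least 40%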
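Control set: unlabelled peptide and DMSO controls / Material: purified CerCALP PDZ construct / Timing: 1 h incubation at room temperature before polarization reading / Doses: 20 µM, one dose / Detection: fluorescence polarization (mP)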
Tn7 DDE FP – DD(E)-Tn7 binding inhibition, primary FP screen | P02675 | FP displacement of FITC-Tn7 peptide from fibrin DD(E); 0% = median of compound wells per plate | inhibition, % at 8.3 µM | hit rate 0.13% among 370,000;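 active means inhibition above the mean of compounds falling within the control limits plus 3 SD of them, cut at about 14% in these data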
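Also added: labelled Tn7 tracer, 0.1 µM; Assay system: human fibrin DD(E) protein; Amount: 2 µM fibrin DD(E); Schedule: 10 min compound pre-incubation, 3 h probe incubation at room temperature; Repeats: one replicate per compound; Read-out basis: percent inhibition; Measured by: fluorescence polarization of the labelled Tn7 tracer.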
Arrestin-AP2 inh – inhibitors of human beta-arrestin and AP2 interaction | FITC-arrestin peptide / GST-AP2 beads, flow cytometry; AP2 beta2 appendage carries R879A mutation | inhibition, % at 10 µM | hit rate 0.31% among 340,000;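 active means inhibition above a set limit, near 3 SD of compounds lacking own fluorescence, cut at about 54% in these data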
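System: GST-tagged AP2 beta2-adaptin appendage (R879A) on 4 µm glutathione beads / Reagent: FITC-arrestin peptide, 50 nM / Detection: HyperCyt-sampled flow cytometry, FL1 channel, ex 488/em 535 nm / Timing: 12 min plus 1 h, RT / Buffer or medium: PBS plus Tween 20 (0.05%) and BSA (0.1%)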
Arr AP2 CP1 – human beta-arrestin and AP2 interaction inhibition, cherry pick; shares compounds with Arrestin-AP2 inh; GST-AP2 beads, FITC arrestin peptide binding, flow cytometry; GST-fused beta2-adaptin appendage, R879A mutant; inhibition, % at 10 µM; hit rate 2% among 1,300; AID 504908;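 active means inhibition above a set limit, roughly 3 SD of non-fluorescent compound noise, cut at about 38% in these data; inactive means inhibition at or below that limit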;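 further: loss of bead fluorescence from 50 nM FITC arrestin peptide bound to appendage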
GST-FITC bead – disrupts GST binding to glutathione beads, arrestin-AP2 artifact | inhibition, % at 10 µM | hit rate 2% among 1,300 | AID 588338 | shares compounds with Arrestin-AP2 inh | GST-fluorescein binding to GSH beads, fluorescence, counter-screen;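 active means inhibition above 50%, about 3 SD of the inhibition seen with non-fluorescent compounds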;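 further: fluorescein maleimide labelled GST captured on 4 micron glutathione beads; higher means more loss of bead fluorescence from quenching or blocked binding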
Of the large screens only hits and unclear results are named; the others gave an inactive call (follow-up assays come after a bar, where shown). Only some compounds are listed: those with a hit (about 1.4% of all), similar ones and a draw of the others.

COc1ccc(C(=O)NC2CCC(O)CC2)cc1S(=O)(=O)NCc1ccc(Cl)cc1 (stereo not given)	Arrestin-AP2 inh 80.0 | Arr AP2 CP1 inactive | GST-FITC bead inactive
COc1cc(/C=N/NC(=O)c2cccnc2)ccc1OCC(=O)Nc1ccc(C)cc1	Arrestin-AP2 inh 91 | Arr AP2 CP1 inactive | GST-FITC bead inactive
CCc1c(C)c2ccc(O)c(CN3CCCC3)c2oc1=O	none
COc1ccc(NC(=O)Cc2c(F)c(F)c(F)c(F)c2F)cc1OC	none
Cc1ccc(NS(=O)(=O)c2ccc3c(c2)OCCCO3)cc1S(=O)(=O)N1CCOCC1	Arrestin-AP2 inh 58.4 | Arr AP2 CP1 inactive | GST-FITC bead inactive
O=c1c(Cc2c(F)cccc2Cl)c(O)ccn1CCCn1ccnc1	Arrestin-AP2 inh 63 (no result: CAL PDZ FP-1) | Arr AP2 CP1 inactive | GST-FITC bead inactive
Cc1ccc(O)c(NC(=S)NC(=O)CC(C)C)c1	none
CCN(CC)c1ccc(C(=O)OCC(=O)Nc2cc3oc4ccccc4c3cc2OC)cc1	none | Arr AP2 CP1 inactive | GST-FITC bead inactive
COc1ccccc1CN1CC(C(=O)NCc2c(F)ccc(C)c2F)CCC1=O (stereo not given)	none | Arr AP2 CP1 inactive | GST-FITC bead inactive
Cc1ccc(NC(=O)Nc2cnccn2)c(C)c1	none | Arr AP2 CP1 inactive | GST-FITC bead inactive
O=C(O)CCC(=O)NNC(=O)c1cccc(Br)c1	Arrestin-AP2 inh 58.3 | Arr AP2 CP1 inactive | GST-FITC bead inactive
COc1cc(C(=O)NC2CCCCC2)ccc1OCc1ccc(Cl)cc1Cl	Arrestin-AP2 inh 106.0 | Arr AP2 CP1 inactive | GST-FITC bead inactive
O=C(CSc1cccc[n+]1[O-])NC(=O)c1ccc(OC(F)F)cc1	Arrestin-AP2 inh 54 | Arr AP2 CP1 inactive | GST-FITC bead inactive
COc1cc2c(cc1NC(=O)COC(=O)CNC(=O)c1ccccc1)oc1ccccc12	none
CCn1ccnc1CNC(=O)C1CCC(=O)N(Cc2ccccc2F)C1 (stereo not given)	Arrestin-AP2 inh 54 | Arr AP2 CP1 inactive | GST-FITC bead inactive
COc1cccc(NC(=O)Nc2cnccn2)c1	none | Arr AP2 CP1 inactive | GST-FITC bead inactive
O=C(CNCc1ccccc1[N+](=O)[O-])N1CCC2(CC1)OCCO2	none (no result: CAL PDZ FP-1, CAL PDZ FP-2, Arrestin-AP2 inh)
NC(=O)CSc1nc2c(c(=O)n1-c1ccccc1)C1(CCCCC1)Cc1ccccc1-2	Arrestin-AP2 inh 63 | Arr AP2 CP1 inactive | GST-FITC bead inactive
COc1ccccc1CC(=O)Nc1cc2oc3ccccc3c2cc1OC	Arrestin-AP2 inh 54 | Arr AP2 CP1 inactive | GST-FITC bead inactive
N#Cc1c(N)sc(=S)c2c1CCCC2	Arrestin-AP2 inh 89 | Arr AP2 CP1 inactive | GST-FITC bead inactive
CNC(=O)c1cc(S(=O)(=O)N2CC(C)OC(C)C2)ccc1N1CCCCC1 (stereo not given)	none | Arr AP2 CP1 inactive | GST-FITC bead inactive
COc1ccc(C(=O)CSc2nnc(-c3ccccc3)n2-c2ccc(Cl)cc2)cc1	none (no result: CAL PDZ FP-1, CAL PDZ FP-2, Arrestin-AP2 inh)
COc1cccc(CNC(=O)c2cc(S(=O)(=O)N3CCOCC3)ccc2N2CCCC2)c1	none (no result: CAL PDZ FP-1) | Arr AP2 CP1 inactive | GST-FITC bead inactive
COC1c2ccccc2C(=O)N1Cc1ccc(F)cc1 (stereo not given)	Arrestin-AP2 inh 61 (no result: CAL PDZ FP-2) | Arr AP2 CP1 inactive | GST-FITC bead inactive
Cc1ccc2nc(SCC(=O)Nc3ccc(Br)cc3)nc(=O)n2c1	Arrestin-AP2 inh 56 | Arr AP2 CP1 inactive | GST-FITC bead inactive
C#CCNC(=O)C[C@@H]1C(=O)N2CCCC3=C2[C@@]1(C(=O)OCC)CCC3	none (no result: CAL PDZ FP-1, CAL PDZ FP-2, Arrestin-AP2 inh)
CCOc1cc(C(C(=O)NCC2CCCO2)N(C(=O)Cn2nnc3ccccc32)c2ccccc2C(C)=O)ccc1O (stereo not given)	none (no result: CAL PDZ FP-1)
Cc1ccc(Cn2cc(COC(=O)N3CCOCC3)nn2)cc1	none (no result: CAL PDZ FP-1, CAL PDZ FP-2, Arrestin-AP2 inh)
CC(C)CN1C(=O)C[C@]2(C(=O)N(C)c3ccc(NS(=O)(=O)c4ccc(F)cc4)cc32)C1c1ccccc1 (stereo not given in full)	none (no result: CAL PDZ FP-1, CAL PDZ FP-2, Arrestin-AP2 inh)
COC(=O)c1cccc(Cn2c(Cl)c(/C=N/NC(=O)c3ccco3)sc2=O)c1	Arrestin-AP2 inh 56.6 | Arr AP2 CP1 inactive | GST-FITC bead inactive
Cc1ccccc1C(=O)Nc1ccnn1C1CCN(CC2CC=CCC2)CC1 (stereo not given)	none
Cc1ccc(C(=O)OCC(=O)N2CCCC2)cc1	Arrestin-AP2 inh 64 | Arr AP2 CP1 inactive | GST-FITC bead inactive
